Experimental data published in ChEMBL document CHEMBL1156169, “Discovery of triarylethanolamine inhibitors of the Kv1.5 potassium channel” (Bioorg Med Chem Lett, 2010).
Converted amounts (≈) assume the structure as drawn.

Assays:
[1] = Drug level in rat plasma at 435 ug/kg/min, iv after 1 hr; type: ADME, organism-based; conditions: 0.435 mg/kg
[2] = Plasma concentration in rat at 0.6 mg/kg/min, iv after 20 mins; type: ADME, organism-based; parameters: route intravenous
[3] = Drug level in rat brain at 435 ug/kg/min, iv after 1 hr; type: ADME, organism-based; conditions: 0.435 mg/kg, read-out: Drug uptake
[4] = Clearance in rat; type: ADME, organism-based; conditions: in vivo
[5] = Plasma concentration in rat at 0.03 mg/kg/min, iv after 20 mins; type: ADME, organism-based; parameters: route intravenous
[6] = Volume of distribution in rat; type: ADME, organism-based; conditions: in vivo
[7] = Aqueous solubility at pH 5.2; type: physicochemical
In short: (§1)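 Solubility measured in buffered aqueous solution at the pH stated for each line and expressed as mg/mL. Solid samples were checked by microscopy under plain polarized light and were crystalline; the specific crystal form was not determined.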

[8] = Plasma concentration in rat at 0.06 mg/kg/min, iv after 20 mins; type: ADME, organism-based; parameters: route intravenous
[9] = Plasma concentration in rat at 0.2 mg/kg/min, iv after 20 mins; type: ADME, organism-based; parameters: route intravenous
in vivo = conditions: rat, brain/plasma, iv, 0.435 mg/kg
[10] = Plasma concentration in rat at 0.01 mg/kg/min, iv after 20 mins; type: ADME, organism-based; parameters: route intravenous
[11] = Aqueous solubility at pH 7.4; type: physicochemical; in short: as §1
[12] = Half life in rat; type: ADME, organism-based; conditions: in vivo
[13] = Aqueous solubility at pH 7.2; type: physicochemical; in short: as §1

concentration at 1 h [1] [µM] | concentration at 20 min [2] [µM] | concentration at 1 h [3] [µM] | clearance [4] [mL/min/kg] | concentration at 20 min [5] [µM] | Vd [6] [L/kg] | solubility [7] [µg/mL] | concentration at 20 min [8] [µM] | concentration at 20 min [9] [µM] | Kp at 1 h (in vivo) | concentration at 20 min [10] [µM] | solubility [11] [µg/mL] | half-life [12] [h] | solubility [13] [µg/mL] | SMILES
23.4 | 9.62 | 13.7 | 59 | 0.651 | 3.4 | 1400 (≈ 4050 µM) | 1.78 | 4.9 | 0.58 | 0.185 | 110 (≈ 318 µM) | 1.1 | – | OC(c1cccnc1)(c1cccnc1)C(c1ccccc1)N1CCCC1 (stereo not given)
– | – | – | – | – | – | – | – | – | – | – | 5.4 (≈ 15 µM) | – | – | OC(c1cccnc1)(c1cccnc1)C(c1ccccc1)N1CCCCC1 (stereo not given)
– | – | – | – | – | – | – | – | – | – | – | – | – | 43 (≈ 119 µM) | OC(c1cccnc1)(c1cccnc1)C(c1ccccc1)N1CCOCC1 (stereo not given)
